Test [1] has as its target T1, SULT1A1 (Homo sapiens, UniProt P50225). It counts as binding. The method, boiled down:
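Purified tag-cleaved human SULT1A1 in 5.0 mM MgCl2, 25 mM potassium phosphate pH 7.4, 0 or 125 μM PAP, 25 ± 2 °C. Ligand titrated from ethanol:water (1:1), final ethanol <0.5%. Intrinsic fluorescence quenching read at λex 290 nm. Triplicate titrations averaged, ΔI/ΔImax vs total ligand least-squares fit with a quadratic single-site-per-monomer model, giving apparent […].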

For test [2], the target named is T1, SULT1A1. As to the kind of experiment: Presteady state. It counts as binding. Particulars: for koff: pH 7.4, 25 °C.
In test [3] the target is T1, SULT1A1. Kind of test: SULT1A1 intrinsic hydrolysis of PAPS. The class given is biochemical. Particulars: saturating 35S-PAPS (7.0 μM), MgCl2 5.0 mM, KPO4 25 mM, pH 7.4, 25 °C.
Setting [4] is: pH 7.4, enzyme species PAPS·E (saturating PAPS).

Structures are written as SMILES. Read-outs that look alike come from different tables or passages of the source.

The source of these data is article PMC3549632 (Biochemistry, 2012).

T1 sequence (P50225 whole entry): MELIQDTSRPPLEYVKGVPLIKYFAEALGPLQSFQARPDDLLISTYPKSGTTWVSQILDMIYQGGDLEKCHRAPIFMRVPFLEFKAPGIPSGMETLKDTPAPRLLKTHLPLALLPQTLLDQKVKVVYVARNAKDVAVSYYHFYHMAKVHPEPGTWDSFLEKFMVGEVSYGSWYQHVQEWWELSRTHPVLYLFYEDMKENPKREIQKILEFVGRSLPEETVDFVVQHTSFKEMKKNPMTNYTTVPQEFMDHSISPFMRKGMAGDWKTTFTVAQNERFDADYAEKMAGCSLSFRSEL

`C[C@]12CC[C@@H]3c4ccc(O)cc4C[C@@H](CCCCCCCCC[S+]([O-])CCCC(F)(F)C(F)(F)F)[C@H]3[C@@H]1CC[C@@H]2O` (stereo partly drawn) [fulvestrant, (7R,8R,9S,13S,14S,17S)-13-methyl-7-[9-(4,4,5,5,5-pentafluoropentyl-sulfinyl)nonyl]-6,7,8,9,11,12,14,15,16,17,-decahydrocyclopenta[α]phenanthrene-3,17-diol]: the Kd at SULT1A1 [1] (Kd, enzyme species E (zero PAP, open form), pH 7.4, 25 °C) was 0.28 µM; at SULT1A1 [1] (Kd, enzyme species PAP·E (saturating PAP, 125 μM; closed form), pH 7.4, 25 °C), 6.9 ± 0.9 µM; at SULT1A1 [2] (Kd (koff/kon), enzyme species E, calculated from rate constants) it was 0.27 µM. Further, the “fold decrease in apparent on-rate constant at saturating PAPS” value at SULT1A1 [2] (E vs PAPS·E) is recorded as 26 fold. The off-rate constant (koff) turned out to be 1.8 s⁻¹ on SULT1A1 [2] (pH 7.4, enzyme species E) and 1.7 s⁻¹ at SULT1A1 [2] (setting [4]). For the same compound, the “effect of PAPS on off-rate constant” value at SULT1A1 [2] (saturating PAPS) is recorded as “not affected”.

For the compound `C[C@]12CC[C@@H]3c4ccc(O)cc4CC[C@H]3[C@@H]1CC[C@@H]2O` [E2, estradiol], the Kd at SULT1A1 [1] turned out to be 1.7 µM; at SULT1A1 [2] it was 1.3 µM. Moreover, the off-rate constant (koff) came to 1.6 s⁻¹ on SULT1A1 [2] (pH 7.4, enzyme species E) and 1.9 s⁻¹ at SULT1A1 [2] (setting [4]). Also, on SULT1A1 [2] (saturating PAPS), the “effect of PAPS on binding on- and off-rate constants” value is given as “not significantly affected”.

For `Nc1ncnc2c1ncn2[C@@H]1O[C@H](COP(=O)(O)OS(=O)(=O)O)[C@@H](OP(=O)(O)O)[C@H]1O` [PAPS, 3′-phosphoadenosine 5′-phosphosulfate], the “kcat (app) for SULT1A1 hydrolysis of PAPS” value on SULT1A1 [3] was determined as 0.000767 s⁻¹.
